Reference: ChEMBL document CHEMBL2375359, “Synthesis and antibacterial evaluation of novel pleuromutilin derivatives” (2013)
In brackets after ≈: the same amount, converted by molar mass.

test system: Staphylococcus aureus; assay: Antibacterial activity against methicillin-resistant Staphylococcus aureus at 320 ug/ml after 24 hrs by Oxford cup assay; format: functional; conditions: read-out: IZ
Method in brief: (§1)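 Oxford cup diffusion: clinical isolate inoculum in 0.9% saline set by McFarland standard, spread evenly on nutrient agar. Cups placed equidistant on the surface and filled with compound solutions prepared as for the agar dilution test, at several concentrations. Inhibition zone measured after 24 h at 37 °C.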

First: C=C[C@]1(C)C[C@@H](OC(=O)CSC(C)(C)CNC(=O)c2cccc(Cl)c2)[C@]2(C)[C@H](C)CC[C@]3(CCC(=O)[C@H]32)[C@@H](C)[C@@H]1O
Second: C=C[C@]1(C)C[C@@H](OC(=O)CSC(C)(C)CNC(=O)[C@H](N)c2ccccc2)[C@]2(C)[C@H](C)CC[C@]3(CCC(=O)[C@H]32)[C@@H](C)[C@@H]1O
The zone of inhibition at 320 µg/mL of the first is higher: 13.5 mm for the first, 10.2 mm for the second.

test system: Streptococcus agalactiae; assay: Antibacterial activity against Streptococcus agalactiae after 48 hrs by agar dilution method; format: functional; conditions: not given
Method in brief: (§2)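 Agar dilution per NCCLS on clinical isolates. 2-fold serial dilutions of compound (2 mL) mixed into 18 mL hot Mueller-Hinton agar. Inoculum from blood slants, adjusted to approx. 10⁵–10⁶ cfu/mL in sterile 0.90% NaCl, then spotted onto the plates. Incubated 36.5 °C, 48 h. MIC is the lowest concentration giving complete growth inhibition. Run in triplicate at pH 7.40.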

Going from `C=C[C@]1(C)C[C@@H](OC(=O)CSC(C)(C)CNC(=O)c2cccc(Cl)c2)[C@]2(C)[C@H](C)CC[C@]3(CCC(=O)[C@H]32)[C@@H](C)[C@@H]1O` to `C=C[C@]1(C)C[C@@H](OC(=O)CSC(C)(C)CNC(=O)[C@H](N)c2ccccc2)[C@]2(C)[C@H](C)CC[C@]3(CCC(=O)[C@H]32)[C@@H](C)[C@@H]1O`, the MIC falls from 32 µg/mL (≈ 53 µM) to 16 µg/mL (≈ 26.7 µM) (2-fold).

test system: Staphylococcus epidermidis; assay: Antibacterial activity against methicillin-resistant Staphylococcus epidermidis at 80 ug/ml after 24 hrs by Oxford cup assay; format: functional; conditions: read-out: IZ; method in brief: as §1

Compared with `C=C[C@]1(C)C[C@@H](OC(=O)CSC(C)(C)CNC(=O)c2cccc(Cl)c2)[C@]2(C)[C@H](C)CC[C@]3(CCC(=O)[C@H]32)[C@@H](C)[C@@H]1O`, `C=C[C@]1(C)C[C@@H](OC(=O)CSC(C)(C)CNC(=O)[C@H](N)c2ccccc2)[C@]2(C)[C@H](C)CC[C@]3(CCC(=O)[C@H]32)[C@@H](C)[C@@H]1O` is higher in zone of inhibition at 80 µg/mL: 9.45 mm for the first, 10.9 mm for the second.

test system: Escherichia coli; assay: Antibacterial activity against Escherichia coli at 160 ug/ml after 24 hrs by Oxford cup assay; format: functional; conditions: read-out: IZ
Method in brief: (§3)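 Oxford cup diffusion with clinical isolates. Inoculum made in 0.9% saline to a McFarland standard and spread evenly on nutrient agar. Compound solutions, prepared as for the agar dilution test, were added at the stated concentration to Oxford cups set equidistant on the agar surface. Inhibition zones were measured after 24 h at 37 °C.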

Compared with `C=C[C@]1(C)C[C@@H](OC(=O)CSC(C)(C)CNC(=O)c2cccc(Cl)c2)[C@]2(C)[C@H](C)CC[C@]3(CCC(=O)[C@H]32)[C@@H](C)[C@@H]1O`, `C=C[C@]1(C)C[C@@H](OC(=O)CSC(C)(C)CNC(=O)[C@H](N)c2ccccc2)[C@]2(C)[C@H](C)CC[C@]3(CCC(=O)[C@H]32)[C@@H](C)[C@@H]1O` is higher in zone of inhibition at 160 µg/mL: 10.7 mm for the first, 11.3 mm for the second.

test system: Streptococcus agalactiae; assay: Antibacterial activity against Streptococcus agalactiae at 80 ug/ml after 24 hrs by Oxford cup assay; format: functional; conditions: read-out: IZ; method in brief: as §3

First: C=C[C@]1(C)C[C@@H](OC(=O)CSC(C)(C)CNC(=O)c2cccc(Cl)c2)[C@]2(C)[C@H](C)CC[C@]3(CCC(=O)[C@H]32)[C@@H](C)[C@@H]1O
Second: C=C[C@]1(C)C[C@@H](OC(=O)CSC(C)(C)CNC(=O)[C@H](N)c2ccccc2)[C@]2(C)[C@H](C)CC[C@]3(CCC(=O)[C@H]32)[C@@H](C)[C@@H]1O
The zone of inhibition at 80 µg/mL of the first is higher: 10.4 mm for the first, 10.1 mm for the second.

test system: Escherichia coli; assay: Antibacterial activity against Escherichia coli after 48 hrs by agar dilution method; format: functional; conditions: not given; method in brief: as §2

`C=C[C@]1(C)C[C@@H](OC(=O)CSC(C)(C)CNC(=O)c2cccc(Cl)c2)[C@]2(C)[C@H](C)CC[C@]3(CCC(=O)[C@H]32)[C@@H](C)[C@@H]1O` and `C=C[C@]1(C)C[C@@H](OC(=O)CSC(C)(C)CNC(=O)[C@H](N)c2ccccc2)[C@]2(C)[C@H](C)CC[C@]3(CCC(=O)[C@H]32)[C@@H](C)[C@@H]1O` are the same in MIC: 8 µg/mL (≈ 13.2 µM) for the first, 8 µg/mL (≈ 13.4 µM) for the second.

test system: Escherichia coli; assay: Antibacterial activity against Escherichia coli at 80 ug/ml after 24 hrs by Oxford cup assay; format: functional; conditions: read-out: IZ; method in brief: as §3

First: C=C[C@]1(C)C[C@@H](OC(=O)CSC(C)(C)CNC(=O)c2cccc(Cl)c2)[C@]2(C)[C@H](C)CC[C@]3(CCC(=O)[C@H]32)[C@@H](C)[C@@H]1O
Second: C=C[C@]1(C)C[C@@H](OC(=O)CSC(C)(C)CNC(=O)[C@H](N)c2ccccc2)[C@]2(C)[C@H](C)CC[C@]3(CCC(=O)[C@H]32)[C@@H](C)[C@@H]1O
The zone of inhibition at 80 µg/mL of the first is higher: 11.9 mm for the first, 9.2 mm for the second.

test system: Staphylococcus aureus; assay: Antibacterial activity against methicillin-resistant Staphylococcus aureus after 48 hrs by agar dilution method; format: functional; conditions: not given
Method in brief: (§4)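 Agar dilution per NCCLS: 2-fold serial dilutions incorporated into hot Mueller-Hinton agar. Clinical isolates grown from blood slants, suspended in sterile 0.90% NaCl to about 10⁵–10⁶ cfu/mL, spotted onto plates. Incubation 36.5 °C, 48 h. MIC taken as the lowest concentration giving complete growth inhibition. Run in triplicate at pH 7.40.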

Compared with `C=C[C@]1(C)C[C@@H](OC(=O)CSC(C)(C)CNC(=O)c2cccc(Cl)c2)[C@]2(C)[C@H](C)CC[C@]3(CCC(=O)[C@H]32)[C@@H](C)[C@@H]1O`, `C=C[C@]1(C)C[C@@H](OC(=O)CSC(C)(C)CNC(=O)[C@H](N)c2ccccc2)[C@]2(C)[C@H](C)CC[C@]3(CCC(=O)[C@H]32)[C@@H](C)[C@@H]1O` is 4-fold lower in MIC: 8 µg/mL (≈ 13.2 µM) for the first, 2 µg/mL (≈ 3.34 µM) for the second.

test system: Staphylococcus aureus; assay: Antibacterial activity against methicillin-resistant Staphylococcus aureus at 80 ug/ml after 24 hrs by Oxford cup assay; format: functional; conditions: read-out: IZ; method in brief: as §1

Going from `C=C[C@]1(C)C[C@@H](OC(=O)CSC(C)(C)CNC(=O)c2cccc(Cl)c2)[C@]2(C)[C@H](C)CC[C@]3(CCC(=O)[C@H]32)[C@@H](C)[C@@H]1O` to `C=C[C@]1(C)C[C@@H](OC(=O)CSC(C)(C)CNC(=O)[C@H](N)c2ccccc2)[C@]2(C)[C@H](C)CC[C@]3(CCC(=O)[C@H]32)[C@@H](C)[C@@H]1O`, the zone of inhibition at 80 µg/mL falls from 11.9 mm to 9.41 mm.

test system: Staphylococcus epidermidis; assay: Antibacterial activity against methicillin-resistant Staphylococcus epidermidis at 160 ug/ml after 24 hrs by Oxford cup assay; format: functional; conditions: read-out: IZ; method in brief: as §1

Going from `C=C[C@]1(C)C[C@@H](OC(=O)CSC(C)(C)CNC(=O)c2cccc(Cl)c2)[C@]2(C)[C@H](C)CC[C@]3(CCC(=O)[C@H]32)[C@@H](C)[C@@H]1O` to `C=C[C@]1(C)C[C@@H](OC(=O)CSC(C)(C)CNC(=O)[C@H](N)c2ccccc2)[C@]2(C)[C@H](C)CC[C@]3(CCC(=O)[C@H]32)[C@@H](C)[C@@H]1O`, the zone of inhibition at 160 µg/mL falls from 10.6 mm to 10 mm.

test system: Staphylococcus aureus; assay: Antibacterial activity against methicillin-resistant Staphylococcus aureus at 160 ug/ml after 24 hrs by Oxford cup assay; format: functional; conditions: read-out: IZ; method in brief: as §1

Going from `C=C[C@]1(C)C[C@@H](OC(=O)CSC(C)(C)CNC(=O)c2cccc(Cl)c2)[C@]2(C)[C@H](C)CC[C@]3(CCC(=O)[C@H]32)[C@@H](C)[C@@H]1O` to `C=C[C@]1(C)C[C@@H](OC(=O)CSC(C)(C)CNC(=O)[C@H](N)c2ccccc2)[C@]2(C)[C@H](C)CC[C@]3(CCC(=O)[C@H]32)[C@@H](C)[C@@H]1O`, the zone of inhibition at 160 µg/mL falls from 13.1 mm to 9.98 mm.

test system: Streptococcus agalactiae; assay: Antibacterial activity against Streptococcus agalactiae at 160 ug/ml after 24 hrs by Oxford cup assay; format: functional; conditions: read-out: IZ; method in brief: as §3

Compared with `C=C[C@]1(C)C[C@@H](OC(=O)CSC(C)(C)CNC(=O)c2cccc(Cl)c2)[C@]2(C)[C@H](C)CC[C@]3(CCC(=O)[C@H]32)[C@@H](C)[C@@H]1O`, `C=C[C@]1(C)C[C@@H](OC(=O)CSC(C)(C)CNC(=O)[C@H](N)c2ccccc2)[C@]2(C)[C@H](C)CC[C@]3(CCC(=O)[C@H]32)[C@@H](C)[C@@H]1O` is lower in zone of inhibition at 160 µg/mL: 13.9 mm for the first, 10.6 mm for the second.

test system: Streptococcus agalactiae; assay: Antibacterial activity against Streptococcus agalactiae at 320 ug/ml after 24 hrs by Oxford cup assay; format: functional; conditions: read-out: IZ; method in brief: as §3

Going from `C=C[C@]1(C)C[C@@H](OC(=O)CSC(C)(C)CNC(=O)c2cccc(Cl)c2)[C@]2(C)[C@H](C)CC[C@]3(CCC(=O)[C@H]32)[C@@H](C)[C@@H]1O` to `C=C[C@]1(C)C[C@@H](OC(=O)CSC(C)(C)CNC(=O)[C@H](N)c2ccccc2)[C@]2(C)[C@H](C)CC[C@]3(CCC(=O)[C@H]32)[C@@H](C)[C@@H]1O`, the zone of inhibition at 320 µg/mL falls from 12.2 mm to 11 mm.

test system: Escherichia coli; assay: Antibacterial activity against Escherichia coli at 320 ug/ml after 24 hrs by Oxford cup assay; format: functional; conditions: read-out: IZ; method in brief: as §3

Going from `C=C[C@]1(C)C[C@@H](OC(=O)CSC(C)(C)CNC(=O)c2cccc(Cl)c2)[C@]2(C)[C@H](C)CC[C@]3(CCC(=O)[C@H]32)[C@@H](C)[C@@H]1O` to `C=C[C@]1(C)C[C@@H](OC(=O)CSC(C)(C)CNC(=O)[C@H](N)c2ccccc2)[C@]2(C)[C@H](C)CC[C@]3(CCC(=O)[C@H]32)[C@@H](C)[C@@H]1O`, the zone of inhibition at 320 µg/mL falls from 15.7 mm to 10.8 mm.

test system: Staphylococcus epidermidis; assay: Antibacterial activity against methicillin-resistant Staphylococcus epidermidis at 320 ug/ml after 24 hrs by Oxford cup assay; format: functional; conditions: read-out: IZ; method in brief: as §1

Going from `C=C[C@]1(C)C[C@@H](OC(=O)CSC(C)(C)CNC(=O)c2cccc(Cl)c2)[C@]2(C)[C@H](C)CC[C@]3(CCC(=O)[C@H]32)[C@@H](C)[C@@H]1O` to `C=C[C@]1(C)C[C@@H](OC(=O)CSC(C)(C)CNC(=O)[C@H](N)c2ccccc2)[C@]2(C)[C@H](C)CC[C@]3(CCC(=O)[C@H]32)[C@@H](C)[C@@H]1O`, the zone of inhibition at 320 µg/mL falls from 11.9 mm to 10.8 mm.

test system: Staphylococcus epidermidis; assay: Antibacterial activity against methicillin-resistant Staphylococcus epidermidis after 48 hrs by agar dilution method; format: functional; conditions: not given; method in brief: as §4

`C=C[C@]1(C)C[C@@H](OC(=O)CSC(C)(C)CNC(=O)c2cccc(Cl)c2)[C@]2(C)[C@H](C)CC[C@]3(CCC(=O)[C@H]32)[C@@H](C)[C@@H]1O` and `C=C[C@]1(C)C[C@@H](OC(=O)CSC(C)(C)CNC(=O)[C@H](N)c2ccccc2)[C@]2(C)[C@H](C)CC[C@]3(CCC(=O)[C@H]32)[C@@H](C)[C@@H]1O` are the same in MIC: 16 µg/mL (≈ 26.5 µM) for the first, 16 µg/mL (≈ 26.7 µM) for the second.
